In ChEMBL document CHEMBL1122061, “Use of a potential rabbit model for structure--behavioral activity studies of cannabinoids” (1982):

How the values were obtained:
Type in all cases: functional
Oryctolagus cuniculus [1] = assay: Number of rabbits convulsed at 0.5 mg/kg, iv out of 1 rabbit tested
How it was run: (§1)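 Adult tetrahydrocannabinol-seizure susceptible (THC-SS) rabbits, 2–4 kg, dosed intravenously with cannabinoid in 10% polysorbate 80/90% physiological saline. Presence or absence of behavioral convulsion was recorded within 20 min. Animals were reused for several compounds or doses, with at least 7 days between trials and treatments given in random order. Every rabbit also received 0.05 mg/kg Δ9-THC at least once. Aim was four rabbits per dose.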

Oryctolagus cuniculus [2] = assay: Number of rabbits convulsed at 2 mg/kg, iv out of 2 rabbits tested; how it was run: as §1
Oryctolagus cuniculus [3] = assay: Number of rabbits convulsed at 4 mg/kg, iv out of 1 rabbit tested; how it was run: as §1
Oryctolagus cuniculus [4] = assay: Number of rabbits convulsed at 1 mg/kg, iv out of 4 rabbits tested; how it was run: as §1
Oryctolagus cuniculus [5] = assay: Number of rabbits convulsed at 0.01 mg/kg, iv out of 4 rabbits tested; how it was run: as §1
Oryctolagus cuniculus [6] = assay: Number of rabbits convulsed at 0.05 mg/kg, iv out of 4 rabbits tested; how it was run: as §1
Oryctolagus cuniculus [7] = assay: Number of rabbits convulsed at 0.25 mg/kg, iv out of 1 rabbits tested; how it was run: as §1
Oryctolagus cuniculus [8] = assay: Number of rabbits convulsed at 1 mg/kg, iv out of 1 rabbits tested; how it was run: as §1
Oryctolagus cuniculus [9] = assay: Number of rabbits convulsed at 0.5 mg/kg, iv out of 1 rabbits tested; how it was run: as §1
Oryctolagus cuniculus [10] = assay: Number of rabbits convulsed at 0.5 mg/kg, iv out of 4 rabbits tested; how it was run: as §1
Oryctolagus cuniculus [11] = assay: Number of rabbits convulsed at 0.9 mg/kg, iv out of 3 rabbits tested; how it was run: as §1
Oryctolagus cuniculus [12] = assay: Number of rabbits convulsed at 20 mg/kg, iv out of 3 rabbits tested; how it was run: as §1
Oryctolagus cuniculus [13] = assay: Number of rabbits convulsed at 0.1 mg/kg, iv out of 4 rabbits tested; how it was run: as §1
Oryctolagus cuniculus [14] = assay: Number of rabbits convulsed at 0.005 mg/kg, iv out of 4 rabbits tested; how it was run: as §1
Oryctolagus cuniculus [15] = assay: Number of rabbits convulsed at 0.5 mg/kg, iv out of 3 rabbits tested; how it was run: as §1
Oryctolagus cuniculus [16] = assay: Number of rabbits convulsed at 0.9 mg/kg, iv out of 4 rabbits tested; how it was run: as §1
Oryctolagus cuniculus [17] = assay: Number of rabbits convulsed at 0.1 mg/kg, iv out of 2 rabbits tested; how it was run: as §1
Oryctolagus cuniculus [18] = assay: Number of rabbits convulsed at 0.9 mg/kg, iv out of 1 rabbits tested; how it was run: as §1
Oryctolagus cuniculus [19] = assay: Number of rabbits convulsed at 20 mg/kg, iv out of 2 rabbits tested; how it was run: as §1
Oryctolagus cuniculus [20] = assay: Number of rabbits convulsed at 0.1 mg/kg, iv out of 1 rabbits tested; how it was run: as §1
Oryctolagus cuniculus [21] = assay: Number of rabbits convulsed at 1 mg/kg, iv out of 3 rabbits tested; how it was run: as §1
Oryctolagus cuniculus [22] = assay: Number of rabbits convulsed at 5 mg/kg, iv out of 1 rabbit tested; how it was run: as §1
Oryctolagus cuniculus [23] = assay: Number of rabbits convulsed at 10 mg/kg, iv out of 1 rabbit tested; how it was run: as §1
Oryctolagus cuniculus [24] = assay: Number of rabbits convulsed at 0.05 mg/kg, iv out of 3 rabbits tested; how it was run: as §1
Oryctolagus cuniculus [25] = assay: Number of rabbits convulsed at 5 mg/kg, iv out of 1 rabbits tested; how it was run: as §1
Oryctolagus cuniculus [26] = assay: Number of rabbits convulsed at 10 mg/kg, iv out of 1 rabbits tested; how it was run: as §1
Oryctolagus cuniculus [27] = assay: Number of rabbits convulsed at 0.25 mg/kg, iv out of 5 rabbits tested; how it was run: as §1
Oryctolagus cuniculus [28] = assay: Number of rabbits convulsed at 5 mg/kg, iv out of 4 rabbits tested; how it was run: as §1
Oryctolagus cuniculus [29] = assay: Number of rabbits convulsed at 20 mg/kg, iv out of 1 rabbits tested; how it was run: as §1
Oryctolagus cuniculus [30] = assay: Number of rabbits convulsed at 0.5 mg/kg, iv out of 7 rabbits tested; how it was run: as §1
Oryctolagus cuniculus [31] = assay: Number of rabbits convulsed at 0.05 mg/kg, iv out of 2 rabbits tested; how it was run: as §1
Oryctolagus cuniculus [32] = assay: Number of rabbits convulsed at 15 mg/kg, iv out of 1 rabbit tested; how it was run: as §1
Oryctolagus cuniculus [33] = assay: Number of rabbits convulsed at 8 mg/kg, iv out of 2 rabbits tested; how it was run: as §1
Oryctolagus cuniculus [34] = assay: Number of rabbits convulsed at 20 mg/kg, iv out of 4 rabbits tested; how it was run: as §1
Oryctolagus cuniculus [35] = assay: Number of rabbits convulsed at 8 mg/kg, iv out of 1 rabbit tested; how it was run: as §1
Oryctolagus cuniculus [36] = assay: Number of rabbits convulsed at 15 mg/kg, iv out of 7 rabbits tested; how it was run: as §1
Oryctolagus cuniculus [37] = assay: Number of rabbits convulsed at 20 mg/kg, iv out of 6 rabbits tested; how it was run: as §1
Oryctolagus cuniculus [38] = assay: Number of rabbits convulsed at 10 mg/kg, iv out of 6 rabbits tested; how it was run: as §1
Oryctolagus cuniculus [39] = assay: Number of rabbits convulsed at 15 mg/kg, iv out of 10 rabbits tested; how it was run: as §1
Oryctolagus cuniculus [40] = assay: Number of rabbits convulsed at 0.5 mg/kg, iv out of 20 rabbits tested; how it was run: as §1
Oryctolagus cuniculus [41] = assay: Number of rabbits convulsed at 0.1 mg/kg, iv out of 10 rabbits tested; how it was run: as §1
Oryctolagus cuniculus [42] = assay: Number of rabbits convulsed at 0.9 mg/kg, iv out of 9 rabbits tested; how it was run: as §1
Oryctolagus cuniculus [43] = assay: Number of rabbits convulsed at 0.05 mg/kg, iv out of 14 rabbits tested; how it was run: as §1

## CCCCCc1cc(O)c2c(c1)OC(C)(C)c1ccc(CO)cc1-2
Oryctolagus cuniculus [1]
  No. of rabbits convulsed: 0
Oryctolagus cuniculus [2]
  No. of rabbits convulsed: 2
Oryctolagus cuniculus [3]
  No. of rabbits convulsed: 1
Oryctolagus cuniculus [4]
  No. of rabbits convulsed: 1

## CCCCCc1cc(O)c2c(c1)OC(C)(C)[C@@H]1CC=C(CO)CC21 (some centres not stated)
Oryctolagus cuniculus [5]
  No. of rabbits convulsed: 2
Oryctolagus cuniculus [6]
  No. of rabbits convulsed: 4
Oryctolagus cuniculus [7]
  No. of rabbits convulsed: 1
Oryctolagus cuniculus [8]
  No. of rabbits convulsed: 1
Oryctolagus cuniculus [9]
  No. of rabbits convulsed: 1

## CCCCCc1cc(O)c2c(c1)OC(C)(C)[C@@H]1C[C@H](O)C(C)=CC21 (some centres not stated)
Oryctolagus cuniculus [5]
  No. of rabbits convulsed: 2
Oryctolagus cuniculus [6]
  No. of rabbits convulsed: 4

## CCCCCc1cc(O)c2c(c1)OC(C)(C)[C@@H]1CC=C(C=O)CC21 (some centres not stated)
Oryctolagus cuniculus [5]
  No. of rabbits convulsed: 0
Oryctolagus cuniculus [10]
  No. of rabbits convulsed: 4
Oryctolagus cuniculus [6]
  No. of rabbits convulsed: 4

## CCCCCc1cc(O)c2c(c1)OC(C)(C)C1=C2CCCC1
Oryctolagus cuniculus [11]
  No. of rabbits convulsed: 0
Oryctolagus cuniculus [12]
  No. of rabbits convulsed: 1

## CCCCCCC(C)(C)c1cc(O)c2c(c1)OC(C)(C)[C@@H]1CCC(=O)CC21 (some centres not stated)
Oryctolagus cuniculus [13]
  No. of rabbits convulsed: 4
Oryctolagus cuniculus [14]
  No. of rabbits convulsed: 3
Oryctolagus cuniculus [5]
  No. of rabbits convulsed: 4

## CCCCCc1cc(O)c2c(c1)OC(C)(C)C1=C2CC(C)CC1 (configuration not stated)
Oryctolagus cuniculus [15]
  No. of rabbits convulsed: 2
Oryctolagus cuniculus [16]
  No. of rabbits convulsed: 4
Oryctolagus cuniculus [17]
  No. of rabbits convulsed: 0

## CCCCCc1cc(O)c2c(c1)OC(C)(C)[C@@H]1C[C@@H](O)C(C)=CC21 (some centres not stated)
Oryctolagus cuniculus [18]
  No. of rabbits convulsed: 0
Oryctolagus cuniculus [19]
  No. of rabbits convulsed: 0
Oryctolagus cuniculus [20]
  No. of rabbits convulsed: 0

## CCCCCc1cc(O)c2c(c1)OC(C)(C)[C@@H]1CC=C(C(=O)O)CC21 (some centres not stated)
Oryctolagus cuniculus [21]
  No. of rabbits convulsed: 0
Oryctolagus cuniculus [19]
  No. of rabbits convulsed: 2
Oryctolagus cuniculus [22]
  No. of rabbits convulsed: 0
Oryctolagus cuniculus [23]
  No. of rabbits convulsed: 0

## CCCCCC(C)C(C)c1cc(O)c2c(c1)OC(C)(C)[C@@H]1CC=C(C)CC21 (some centres not stated)
Oryctolagus cuniculus [24]
  No. of rabbits convulsed: 3
Oryctolagus cuniculus [5]
  No. of rabbits convulsed: 3

## CCCCCc1cc(O)c2c(c1)OC(C)(C)[C@@H]1CCC(C)CC21 (some centres not stated)
Oryctolagus cuniculus [21]
  No. of rabbits convulsed: 3
Oryctolagus cuniculus [25]
  No. of rabbits convulsed: 1
Oryctolagus cuniculus [20]
  No. of rabbits convulsed: 1
Oryctolagus cuniculus [6]
  No. of rabbits convulsed: 2
Oryctolagus cuniculus [9]
  No. of rabbits convulsed: 1

## CCCCC(O)c1cc(O)c2c(c1)OC(C)(C)c1ccc(C)cc1-2 (configuration not stated)
Oryctolagus cuniculus [25]
  No. of rabbits convulsed: 0
Oryctolagus cuniculus [26]
  No. of rabbits convulsed: 0

## CC1=CC2c3c(O)cc(CCCCCO)cc3OC(C)(C)[C@@H]2CC1 (some centres not stated)
Oryctolagus cuniculus [13]
  No. of rabbits convulsed: 4
Oryctolagus cuniculus [6]
  No. of rabbits convulsed: 2

## CCCCCc1cc(O)c2c(c1)OC(C)(C)[C@@H]1CCC(CO)=CC21 (some centres not stated)
Oryctolagus cuniculus [13]
  No. of rabbits convulsed: 4
Oryctolagus cuniculus [5]
  No. of rabbits convulsed: 3
Oryctolagus cuniculus [27]
  No. of rabbits convulsed: 5
Oryctolagus cuniculus [6]
  No. of rabbits convulsed: 4

## CCCCCc1cc(O)c2c(c1)OC(C)(C)[C@@H]1CC=C(C)CC21 (single isomer, unassigned; (+))
Oryctolagus cuniculus [28]
  No. of rabbits convulsed: 2
Oryctolagus cuniculus [29]
  No. of rabbits convulsed: 1

## CCCCCc1cc(O)c2c(c1)OC(C)(C)[C@@H]1CC=C(C)CC21 (single isomer, unassigned; (-))
Oryctolagus cuniculus [13]
  No. of rabbits convulsed: 4
Oryctolagus cuniculus [30]
  No. of rabbits convulsed: 7
Oryctolagus cuniculus [6]
  No. of rabbits convulsed: 2

## CC(=O)Oc1cc(OC(C)CCCc2ccccc2)cc2c1[C@@H]1C[C@H](O)CC[C@H]1[C@H](C)N2 (single isomer, unassigned; (-)) [NANTRADOL]
Oryctolagus cuniculus [31]
  No. of rabbits convulsed: 2
Oryctolagus cuniculus [6]
  No. of rabbits convulsed: 3

## CCCCCc1cc(O)c2c(c1)OC(C)(CCC=C(C)C)C=C2 (configuration not stated) [CANNABICHROMENE]
Oryctolagus cuniculus [32]
  No. of rabbits convulsed: 0
Oryctolagus cuniculus [33]
  No. of rabbits convulsed: 0
Oryctolagus cuniculus [34]
  No. of rabbits convulsed: 1

## CCCCCc1cc(O)c2c(c1)OC1(C)CCC3C1C2C3(C)C (configuration not stated) [CANNABICYCLOL]
Oryctolagus cuniculus [19]
  No. of rabbits convulsed: 0
Oryctolagus cuniculus [35]
  No. of rabbits convulsed: 0

## C=C(C)[C@@H]1CCC(C)=C[C@H]1c1c(O)cc(CCCCC)cc1O [CANNABIDIOL]
Oryctolagus cuniculus [36]
  No. of rabbits convulsed: 0
Oryctolagus cuniculus [37]
  No. of rabbits convulsed: 0

## CCCCCc1cc(O)c2c(c1)OC(C)(C)c1ccc(C)cc1-2 [CANNABINOL]
Oryctolagus cuniculus [38]
  No. of rabbits convulsed: 4
Oryctolagus cuniculus [39]
  No. of rabbits convulsed: 10

## CCCCCc1cc(O)c2c(c1)OC(C)(C)[C@@H]1CCC(C)=C[C@@H]21 [DRONABINOL]
Oryctolagus cuniculus [40]
  No. of rabbits convulsed: 20
Oryctolagus cuniculus [5]
  No. of rabbits convulsed: 0
Oryctolagus cuniculus [41]
  No. of rabbits convulsed: 10
Oryctolagus cuniculus [26]
  No. of rabbits convulsed: 1
Oryctolagus cuniculus [42]
  No. of rabbits convulsed: 9
Oryctolagus cuniculus [43]
  No. of rabbits convulsed: 14

## CCCCCc1cc(O)cc(O)c1 [WHILE OLIVETOL]
Oryctolagus cuniculus [34]
  No. of rabbits convulsed: 0
